ChEMBL document CHEMBL1149258, “Synthesis and structure-activity relationships of novel histamine H1 antagonists: indolylpiperidinyl benzoic acid derivatives” (J Med Chem, 2004)
Calls of active or inactive are those of the source. Unless noted, the calls are words filed in the database; no cut-off is given here.

How the values were obtained:
[1] = test system: Rattus norvegicus; assay: Inhibition of increase in histamine-induced cutaneous vascular permeability in orally dosed Wistar rat model after 1 hrs; type: functional; conditions: po
In short: (§1)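 Male Wistar rats (150-175 g), fasted, dosed orally in 0.5% methylcellulose/0.1% Tween 80 (10 mL/kg), n=5. At 1 or 8 h after dosing, four intradermal injections of 5 µg histamine were given, plus iv 0.5% Evans Blue. Papule area (ellipse) measured 1 h later. ED50 in mg/kg po.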

[2] = target: T1, Adrenergic receptor alpha-1 (Rattus norvegicus, UniProt P15823+P23944+P43140); assay: Displacement of [3H]prazosin from adrenergic alpha-1 receptor in rat brain membranes; type: cell membranes
T1 sequence (P15823 whole entry): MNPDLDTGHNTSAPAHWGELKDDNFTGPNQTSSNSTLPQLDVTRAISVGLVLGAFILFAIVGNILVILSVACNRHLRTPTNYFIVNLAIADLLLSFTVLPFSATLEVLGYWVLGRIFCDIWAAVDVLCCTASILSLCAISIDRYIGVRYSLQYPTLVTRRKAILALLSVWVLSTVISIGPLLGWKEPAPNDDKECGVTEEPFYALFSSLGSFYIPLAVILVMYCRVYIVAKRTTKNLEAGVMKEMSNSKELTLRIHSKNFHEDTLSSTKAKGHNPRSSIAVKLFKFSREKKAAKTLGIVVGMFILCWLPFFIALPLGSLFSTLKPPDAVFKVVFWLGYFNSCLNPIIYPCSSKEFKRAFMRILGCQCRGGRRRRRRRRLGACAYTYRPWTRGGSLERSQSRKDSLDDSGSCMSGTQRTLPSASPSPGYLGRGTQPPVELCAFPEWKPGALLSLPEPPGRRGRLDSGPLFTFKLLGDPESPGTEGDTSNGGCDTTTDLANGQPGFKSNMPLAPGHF
T1 sequence (P23944 whole entry): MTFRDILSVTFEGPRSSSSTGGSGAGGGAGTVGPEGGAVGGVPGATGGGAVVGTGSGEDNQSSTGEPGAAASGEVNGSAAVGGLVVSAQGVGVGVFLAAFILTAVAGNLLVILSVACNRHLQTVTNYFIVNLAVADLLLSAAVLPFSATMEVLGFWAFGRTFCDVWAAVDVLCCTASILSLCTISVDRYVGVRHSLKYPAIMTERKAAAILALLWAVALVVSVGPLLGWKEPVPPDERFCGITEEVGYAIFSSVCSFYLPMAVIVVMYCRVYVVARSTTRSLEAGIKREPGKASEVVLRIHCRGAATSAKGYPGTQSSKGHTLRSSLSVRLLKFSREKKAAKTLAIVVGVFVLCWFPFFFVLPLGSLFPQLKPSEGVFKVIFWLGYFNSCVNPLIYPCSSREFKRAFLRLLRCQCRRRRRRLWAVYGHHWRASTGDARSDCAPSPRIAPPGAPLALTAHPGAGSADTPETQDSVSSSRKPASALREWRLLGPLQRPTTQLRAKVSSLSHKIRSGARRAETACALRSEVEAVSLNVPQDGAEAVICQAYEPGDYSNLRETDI
T1 sequence (P43140 whole entry): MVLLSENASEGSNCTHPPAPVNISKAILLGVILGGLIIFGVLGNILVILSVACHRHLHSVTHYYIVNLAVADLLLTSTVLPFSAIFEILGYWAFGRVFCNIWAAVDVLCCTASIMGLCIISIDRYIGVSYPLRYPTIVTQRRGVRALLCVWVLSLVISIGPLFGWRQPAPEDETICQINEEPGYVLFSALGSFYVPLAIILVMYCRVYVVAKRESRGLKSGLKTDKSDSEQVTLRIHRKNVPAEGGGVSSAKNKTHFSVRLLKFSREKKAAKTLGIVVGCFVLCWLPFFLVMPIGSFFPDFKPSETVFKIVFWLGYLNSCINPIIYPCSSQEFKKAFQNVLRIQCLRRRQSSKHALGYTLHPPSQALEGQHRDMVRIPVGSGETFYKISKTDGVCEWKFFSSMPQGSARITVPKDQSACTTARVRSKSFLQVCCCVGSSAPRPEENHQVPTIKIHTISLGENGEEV
In short: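 Rat brain membranes (340 µg protein/mL) with 0.25 nM [3H]-prazosin in 50 mM Tris-HCl pH 7.7, room temperature, 60 min, filtration. Nonspecific binding with 100 µM prazosin. Several concentrations run in duplicate; IC50 by nonlinear regression.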

[3] = test system: Rattus norvegicus; assay: Inhibition of increase in histamine-induced cutaneous vascular permeability in orally dosed Wistar rat model after 4 hrs; type: functional; conditions: po
In short: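 Fasted male rats (150-175 g; n=5 per condition) dosed orally in 0.5% methylcellulose/0.1% Tween 80. At 4 h, under light ether, received four intradermal injections of 5 µg histamine, then 0.5% Evans Blue iv. Killed 1 h later. Papule area from maximum and minimum diameters (ellipse); inhibition of papule area; ED50 (mg/kg, po).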

[4] = test system: Rattus norvegicus; assay: Inhibition of increase in histamine-induced cutaneous vascular permeability in orally dosed Wistar rat model after 8 hrs; type: functional; conditions: po; in short: as §1
[5] = Half life in Wistar rat at 1 mg/kg, iv after 8 hrs; type: ADME, organism-based; parameters: dose 1 mg/kg, route intravenous; conditions: in vivo
In short: (§2)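 Male Wistar rats, fasted overnight, dosed iv at 1 mg/kg. Blood sampled from 0.1 to 24 h; plasma stored at -20 °C. Levels measured by isocratic HPLC-UV (225 nm) after on-line solid-phase extraction, or by HPLC-MS (ESI+) for one analyte. Parameters from noncompartmental analysis.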

[6] = target: Histamine H1 receptor (Mus musculus) (UniProt P70174); assay: Ex vivo displacement of [3H]mepyramine from brain histamine H1 receptor in orally dosed Swiss Albino mouse; type: functional, organism-based
In short: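 Overnight-fasted male mice (20-25 g) dosed orally at several doses (0.5% methylcellulose/0.1% Tween 80, 10 mL/kg), killed 90 min later. Whole brain homogenised in ice-cold 0.05 M Na+/K+ phosphate pH 7.4; aliquots incubated in triplicate with 2 nM final [3H]-mepyramine, 40 min at 30 °C, then filtered. Nonspecific binding from 30 mg/kg po D-chlorpheniramine; total binding from vehicle. Three animals per dose; ED50 reported.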

[7] = Volume of distribution at steady state in Wistar rat at 1 mg/kg, iv after 8 hrs; type: ADME, organism-based; parameters: dose 1 mg/kg, route intravenous; conditions: in vivo, read-out: Vss; in short: as §2
[8] = Clearance in Wistar rat at 1 mg/kg, iv after 8 hrs; type: ADME, organism-based; parameters: dose 1 mg/kg, route intravenous; conditions: in vivo; in short: as §2
[9] = test system: Cavia porcellus; assay: Effect on QT interval prolongation in Dunkin-Hartley guinea pigs at 10 mg/kg, iv; type: functional, organism-based; parameters: dose 10 mg/kg
[10] = target: CYP3A4 (Homo sapiens, UniProt P08684); assay: Inhibition of CYP3A4 in human microsomes at 25 uM; type: ADME, Microsome
[11] = target: Histamine H1 receptor (Cavia porcellus, UniProt P31389); assay: Displacement of [3H]mepyramine from histamine H1 receptor in guinea pig cerebellum membranes; type: cell membranes, Membrane
In short: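 Guinea pig cerebellum membranes (160 µg/mL) incubated with 0.7 nM [3H]-mepyramine at 30 °C for 30 min, 0.5 mL final volume, ended by filtration. Nonspecific binding with 10 µM promethazine. At least six concentrations in duplicate; IC50 by nonlinear regression. Compound stocks 10^-2 M in DMSO, diluted in 50% DMSO.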

[12] = target: Histamine H1 receptor (Cavia porcellus) (UniProt P31389); assay: Displacement of [3H]mepyramine from histamine H1 receptor in guinea pig cerebellum membranes at […]; type: cell membranes; conditions: Membrane
In short: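 Guinea-pig cerebellum membranes (160 µg/mL) incubated at 30 °C for 30 min with 0.7 nM [3H]-mepyramine, 0.5 mL final volume; filtration, bound radioactivity counted. Nonspecific binding with 10 µM promethazine. At least six concentrations in duplicate; IC50 by nonlinear regression. Stocks 10^-2 M in DMSO, further dilutions in 50% DMSO.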

[13] = target: Adrenergic receptor alpha-1 (Rattus norvegicus) (UniProt P15823+P23944+P43140); assay: Displacement of [3H]prazosin from adrenergic alpha-1 receptor in rat brain membranes at 10 uM; type: cell membranes

Chain of Histamine H1 receptor (Mus musculus) (P70174 whole entry): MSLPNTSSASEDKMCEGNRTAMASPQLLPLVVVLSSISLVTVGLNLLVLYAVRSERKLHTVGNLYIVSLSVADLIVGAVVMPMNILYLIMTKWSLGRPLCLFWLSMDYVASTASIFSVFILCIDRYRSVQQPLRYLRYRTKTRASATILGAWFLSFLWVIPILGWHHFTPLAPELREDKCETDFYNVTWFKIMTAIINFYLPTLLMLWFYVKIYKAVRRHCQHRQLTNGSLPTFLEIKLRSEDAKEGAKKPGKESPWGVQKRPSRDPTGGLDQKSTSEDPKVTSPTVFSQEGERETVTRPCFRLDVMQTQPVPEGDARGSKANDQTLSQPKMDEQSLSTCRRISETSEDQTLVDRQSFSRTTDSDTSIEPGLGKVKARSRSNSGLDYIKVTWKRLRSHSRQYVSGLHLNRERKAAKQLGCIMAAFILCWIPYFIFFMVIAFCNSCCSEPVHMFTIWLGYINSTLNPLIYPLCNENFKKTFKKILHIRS
Chain of Histamine H1 receptor (P31389 whole entry): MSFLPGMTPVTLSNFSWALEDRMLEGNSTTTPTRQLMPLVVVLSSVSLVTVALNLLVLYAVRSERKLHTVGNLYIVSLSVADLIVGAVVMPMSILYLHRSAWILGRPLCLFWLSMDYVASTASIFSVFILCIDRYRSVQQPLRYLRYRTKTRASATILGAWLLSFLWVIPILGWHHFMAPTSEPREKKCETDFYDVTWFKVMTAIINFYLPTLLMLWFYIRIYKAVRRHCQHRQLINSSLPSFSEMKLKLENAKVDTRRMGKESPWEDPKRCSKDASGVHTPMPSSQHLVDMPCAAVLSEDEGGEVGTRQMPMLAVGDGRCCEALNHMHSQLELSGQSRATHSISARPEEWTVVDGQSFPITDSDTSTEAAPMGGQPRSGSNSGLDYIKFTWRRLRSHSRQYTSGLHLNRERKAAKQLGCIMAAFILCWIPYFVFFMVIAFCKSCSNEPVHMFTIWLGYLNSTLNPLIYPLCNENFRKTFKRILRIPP
Chain of CYP3A4 (P08684 whole entry): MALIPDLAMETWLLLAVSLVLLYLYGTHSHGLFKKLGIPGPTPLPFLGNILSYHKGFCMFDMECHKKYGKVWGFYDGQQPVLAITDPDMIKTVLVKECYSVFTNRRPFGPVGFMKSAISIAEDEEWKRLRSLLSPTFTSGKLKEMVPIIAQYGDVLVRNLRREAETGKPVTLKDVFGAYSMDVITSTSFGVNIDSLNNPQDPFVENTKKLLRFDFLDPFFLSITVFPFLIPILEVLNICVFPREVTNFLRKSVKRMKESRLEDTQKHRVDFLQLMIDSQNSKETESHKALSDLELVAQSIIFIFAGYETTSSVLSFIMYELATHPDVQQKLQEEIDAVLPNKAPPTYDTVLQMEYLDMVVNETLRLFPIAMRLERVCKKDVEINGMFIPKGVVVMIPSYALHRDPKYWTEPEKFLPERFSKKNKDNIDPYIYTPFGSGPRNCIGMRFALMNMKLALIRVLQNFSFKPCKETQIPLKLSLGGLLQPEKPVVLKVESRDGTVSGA
Chain of Histamine H1 receptor (Cavia porcellus) (P31389 whole entry): as the sequence (P31389 whole entry) above

Row | Compound | ED50 [1] | IC50 [2] | ED50 [3] | ED50 [4] | half-life [5] | ED50 [6] | Vd [7] | clearance [8] | Activity [9] | inhibition at 25 µM [10] | IC50 [11] | Activity [12] | Activity [13]
1 | CCOCCn1cc(C2CCN(CCOc3ccccc3C(=O)O)CC2)c2ccccc21 | 0.02 mg/kg | 10 µM | 0.1 mg/kg | 0.22 mg/kg (antagonist) | 1.1 h | 8 mg/kg | 0.7 L/kg | 10 mL/min/kg | inactive | 0% |  |  | 
2 | CCOCCn1cc(C2CCN(CCOc3ccccc3C(=O)O)CC2)c2cc(OC)ccc21 |  | > 10 µM | 0.035 mg/kg | 0.08 mg/kg (antagonist) | 0.9 h | > 100 mg/kg | 0.5 L/kg | 13.3 mL/min/kg |  |  | 0.155 µM (antagonist) |  | 
3 | O=C(O)c1ccccc1OCCN1CCC(c2cn(CC3CC3)c3ccccc23)CC1 |  | > 10 µM | 0.6 mg/kg | 1.3 mg/kg (antagonist) |  | > 100 mg/kg |  |  |  |  |  |  | 
4 | COc1ccc(CN2CCC(c3cn(Cc4cccs4)c4cc(F)ccc34)CC2)cc1C(=O)O |  | > 10 µM | 0.2 mg/kg | 0.66 mg/kg (antagonist) | 3.8 h | 29 mg/kg | 1.1 L/kg | 5 mL/min/kg |  |  |  |  | 
5 | O=C(O)c1ccccc1OCCN1CCC(c2cn(Cc3ccoc3)c3cc(F)ccc23)CC1 |  | > 10 µM | 0.12 mg/kg | 0.17 mg/kg (antagonist) |  | 19 mg/kg |  |  |  |  | 0.042 µM (antagonist) |  | 
6 | CCCCn1cc(C2CCN(CCOc3ccccc3C(=O)O)CC2)c2ccc(F)cc21 |  | > 10 µM | 0.07 mg/kg | 0.14 mg/kg (antagonist) |  | 10 mg/kg |  |  |  |  | 0.047 µM (antagonist) |  | 
7 | CCOCCn1cc(C2CCN(Cc3ccc(F)c(C(=O)O)c3)CC2)c2ccccc21 |  | > 10 µM |  | 0.01 mg/kg (antagonist) |  | 0.5 mg/kg |  |  |  |  | 0.3 µM (antagonist) |  | 
8 | CCCCn1cc(C2CCN(CCOc3ccccc3C(=O)O)CC2)c2ccccc21 |  | > 10 µM | 0.74 mg/kg | 0.8 mg/kg (antagonist) | 1.6 h | 100 mg/kg | 0.4 L/kg | 6.67 mL/min/kg |  |  |  |  | 
9 | COc1ccc(CN2CCC(c3cn(Cc4ccoc4)c4cc(F)ccc34)CC2)cc1C(=O)O |  | > 10 µM | 0.02 mg/kg | 0.037 mg/kg (antagonist) |  | 7 mg/kg |  |  |  |  |  |  | 
10 | COc1ccc(CN2CCC(c3cn(Cc4ccc(Cl)s4)c4cc(F)ccc34)CC2)cc1C(=O)O |  | > 10 µM | 0.19 mg/kg | 0.09 mg/kg (antagonist) |  | 5.5 mg/kg |  |  |  |  |  |  | 
11 | O=C(O)c1ccccc1OCCN1CCC(c2cn(CCC3OCCO3)c3ccccc23)CC1 |  | 6.5 µM | 0.46 mg/kg | 0.9 mg/kg (antagonist) | 2.9 h | > 100 mg/kg | 0.5 L/kg | 5 mL/min/kg |  |  |  |  | 
12 | COCCn1cc(C2CCN(Cc3ccc(OC)c(C(=O)O)c3)CC2)c2ccc(F)cc21 |  | > 10 µM | 0.06 mg/kg | 0.02 mg/kg (antagonist) |  | 4 mg/kg |  |  |  |  |  |  | 
13 | CCOCCn1cc(C2CCN(Cc3ncccc3C(=O)O)CC2)c2ccccc21 |  |  |  |  |  |  |  |  |  |  |  | 11% | 4%
14 | CCOC(=O)N1CCC(=C2c3ccc(Cl)cc3CCc3cccnc32)CC1 [LORATADINE] | 0.75 mg/kg |  |  |  |  |  |  |  | inactive |  |  |  | 
15 | COc1ccc(CN2CCC(c3cn(Cc4cccs4)c4ccccc34)CC2)cc1C(=O)O | 0.32 mg/kg | > 10 µM | 0.24 mg/kg | 0.56 mg/kg (antagonist) | 3.1 h | 11.5 mg/kg | 1.8 L/kg | 10 mL/min/kg | inactive | -5% |  |  | 
16 | CCOCCn1cc(C2CCN(Cc3ccc(C(=O)O)cc3)CC2)c2ccccc21 |  |  |  | 0.15 mg/kg (antagonist) |  | 4.5 mg/kg |  |  |  |  |  | 7% | 8%
